Drawing on ChEMBL document CHEMBL4007483, “Design, synthesis and potent cytotoxic activity of novel 7-(N-[(substituted-sulfonyl)piperazinyl]-methyl)-camptothecin derivatives” (Bioorg Med Chem Lett, 2017), this text covers IC50 for 19 compounds.

Assay type in all cases: functional, cell-based
Assay [1] concerns A549. Description: Cytotoxicity against human A549 cells after 72 hrs by sulforhodamine B assay. The settings on record: A549, 72 h. In short, it runs like this:
(§1)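 Cells seeded at 3–5 × 10^3 per well in RPMI-1640 with 10% FBS containing graded sample concentrations, exposed 72 h. Attached cells fixed with cold 50% trichloroacetic acid 30 min, stained with 0.04% SRB 30 min. Bound dye solubilized in 10 mM Tris-base, absorbance read at 515 nm; IC50 from concentration series.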

For assay [2], the system named is KB. The assay is described as follows: Cytotoxicity against human KB cells after 72 hrs by sulforhodamine B assay. In short, it runs like this: as §1
Assay [3] has as its system MDA-MB-231. Description: Cytotoxicity against human MDA-MB-231 cells after 72 hrs by sulforhodamine B assay. The settings on record: MDA-MB-231, 72 h. In short, it runs like this:
as §1

Assay [4] can be described thus: Cytotoxicity against human KBVIN cells after 72 hrs by sulforhodamine B assay. A digest of the protocol: as §1
In assay [5] the test system is MCF7. The assay is described as follows: Cytotoxicity against human MCF7 cells after 72 hrs by sulforhodamine B assay. The conditions noted are these: MCF7, 72 h. A digest of the protocol: as §1

On to `CC[C@@]1(O)C(=O)OCc2c1cc1n(c2=O)Cc2c-1nc1ccccc1c2CN1CCN(S(=O)(=O)Cc2ccccc2)CC1`, for which the IC50 in assay [1] was 27.4 nM; in assay [2] it was 195 nM; in assay [3] it was 552 nM; in assay [4], 416 nM; in assay [5] it was 362 nM.

`CC[C@@]1(O)C(=O)OCc2c1cc1n(c2=O)Cc2c-1nc1ccccc1c2CN1CCN(S(=O)(=O)c2ccc(OC)cc2)CC1`: the IC50 in assay [1] amounted to 5.36 nM; in assay [2], 20.7 nM; in assay [3], 124 nM; in assay [4] it was 142 nM; in assay [5], 70.9 nM.

As to `CC[C@@]1(O)C(=O)OCc2c1cc1n(c2=O)Cc2c-1nc1ccccc1c2CN1CCN(S(=O)(=O)N(C)C)CC1`, the 50% inhibitory concentration (IC50) was found to be 7.22 nM in assay [1]; 78.6 nM in assay [2]; 336 nM in assay [3]; 141 nM in assay [4]; 71.5 nM in assay [5].

As to `CC[C@@]1(O)C(=O)OCc2c1cc1n(c2=O)Cc2c-1nc1ccccc1c2CN1CCN(S(=O)(=O)c2ccc(C(C)C)cc2)CC1`, the IC50 was determined as 4.37 nM in assay [1]; 15.9 nM in assay [2]; 122 nM in assay [3]; 81.4 nM in assay [4]; 67.6 nM in assay [5].

Consider `CC[C@@]1(O)C(=O)OCc2c1cc1n(c2=O)Cc2cc3ccccc3nc2-1` [CAMPTOTHECIN], for which the IC50 in assay [1] worked out at 8.63 nM; in assay [2] it was 50 nM; in assay [3], 307 nM; in assay [4], 15.7 nM; in assay [5], 87.5 nM.

For the compound `CC[C@@]1(O)C(=O)OCc2c1cc1n(c2=O)Cc2c-1nc1ccccc1c2CN1CCN(S(=O)(=O)c2cccnc2)CC1`, the IC50 in assay [1] came to 21.9 nM; in assay [2], 67.8 nM; in assay [3] it was 106 nM; in assay [4], 327 nM; in assay [5], 61 nM.

On to `CC[C@@]1(O)C(=O)OCc2c1cc1n(c2=O)Cc2c-1nc1ccccc1c2CN1CCN(S(=O)(=O)c2ccccc2)CC1`, for which the IC50 came out at 0.25 nM in assay [1]; 2 nM in assay [2]; 46.4 nM in assay [3]; 70.4 nM in assay [4]; 4.9 nM in assay [5].

With `CC[C@@]1(O)C(=O)OCc2c1cc1n(c2=O)Cc2c-1nc1ccccc1c2CN1CCN(S(=O)(=O)c2cc(OC)cc(OC)c2)CC1`, the IC50 in assay [1] is 1.42 nM; in assay [2] it was 2.9 nM; in assay [3], 6.4 nM; in assay [4], 1.2 nM; in assay [5], 34 nM.

In the case of `CC[C@@]1(O)C(=O)OCc2c1cc1n(c2=O)Cc2c-1nc1ccccc1c2CN1CCN(S(=O)(=O)c2ccc(C)cc2)CC1`, the half-inhibitory concentration (IC50) came out at 0.89 nM in assay [1]; 84.5 nM in assay [2]; 84.2 nM in assay [3]; 34.6 nM in assay [4]; 18.2 nM in assay [5].

For the compound `CC[C@@]1(O)C(=O)OCc2c1cc1n(c2=O)Cc2c-1nc1ccccc1c2CN1CCN(S(=O)(=O)c2cccs2)CC1`, the IC50 in assay [1] was found to be 0.21 nM; in assay [2], 71.3 nM; in assay [3], 30.5 nM; in assay [4], 57.5 nM; in assay [5], 8 nM.

Take `CCc1ccc(S(=O)(=O)N2CCN(Cc3c4c(nc5ccccc35)-c3cc5c(c(=O)n3C4)COC(=O)[C@]5(O)CC)CC2)cc1`: the IC50 in assay [1] was determined as 0.65 nM; in assay [2], 10.9 nM; in assay [3] it was 105 nM; in assay [4], 126 nM; in assay [5] it was 61.8 nM.

Consider `CC[C@@]1(O)C(=O)OCc2c1cc1n(c2=O)Cc2c-1nc1ccccc1c2CN1CCN(S(=O)(=O)c2ccc3ccccc3c2)CC1`, for which the 50% inhibitory concentration (IC50) in assay [1] was found to be 13 nM; in assay [2], 44.2 nM; in assay [3] it was 113 nM; in assay [4], 165 nM; in assay [5] it was 81.3 nM.

Consider `CCCCS(=O)(=O)N1CCN(Cc2c3c(nc4ccccc24)-c2cc4c(c(=O)n2C3)COC(=O)[C@]4(O)CC)CC1`, for which the IC50 was found to be 4.01 nM in assay [1]; 8.5 nM in assay [2]; 134 nM in assay [3]; 203 nM in assay [4]; 74.9 nM in assay [5].

`CC[C@@]1(O)C(=O)OCc2c1cc1n(c2=O)Cc2c-1nc1ccccc1c2CN1CCN(S(=O)(=O)c2cc(F)cc(F)c2)CC1`: the IC50 in assay [1] was 0.7 nM; in assay [2], 21 nM; in assay [3] it was 82.6 nM; in assay [4] it was 266 nM; in assay [5], 56.3 nM.

Regarding `CC[C@@]1(O)C(=O)OCc2c1cc1n(c2=O)Cc2c-1nc1ccccc1c2CN1CCN(S(=O)(=O)c2ccc([N+](=O)[O-])cc2)CC1`, the IC50 in assay [1] was 29.7 nM; in assay [2], 55.5 nM; in assay [3] it was 350 nM; in assay [4], 481 nM; in assay [5], 96.2 nM.

For the compound `CC[C@@]1(O)C(=O)OCc2c1cc1n(c2=O)Cc2c-1nc1ccccc1c2CN1CCN(S(=O)(=O)c2ccc(Cl)cc2)CC1`, the concentration for half-maximal inhibition (IC50) in assay [1] was determined as 6.92 nM; in assay [2] it was 96.9 nM; in assay [3], 75.4 nM; in assay [4], 20.2 nM; in assay [5] it was 34.5 nM.

Turning to `CCc1c2c(nc3ccc(OC(=O)N4CCC(N5CCCCC5)CC4)cc13)-c1cc3c(c(=O)n1C2)COC(=O)[C@]3(O)CC` [IRINOTECAN], the IC50 in assay [4] was more than 20000 nM.

Regarding `CC[C@@]1(O)C(=O)OCc2c1cc1n(c2=O)Cc2c-1nc1ccccc1c2CN1CCN(S(=O)(=O)c2ccc(F)cc2)CC1`, the IC50 in assay [1] was determined as 0.5 nM; in assay [2], 76.3 nM; in assay [3], 62.8 nM; in assay [4], 25.7 nM; in assay [5], 37.6 nM.

For the compound `CC[C@@]1(O)C(=O)OCc2c1cc1n(c2=O)Cc2cc3c(CN(C)C)c(O)ccc3nc2-1` [TOPOTECAN], in assay [4], it took 287 nM to reach half-maximal inhibition (IC50).
